This passage reports inhibition, Activity and IC50 results from ChEMBL document CHEMBL3091291, “Synthesis and pharmacological characterization of benzenesulfonamides as dual species inhibitors of human and murine mPGES-1” (Bioorg Med Chem, 2013).

The target of data set [1] is T1, Prostaglandin G/H synthase 2 (Homo sapiens) (UniProt P35354).
T1 sequence (whole entry): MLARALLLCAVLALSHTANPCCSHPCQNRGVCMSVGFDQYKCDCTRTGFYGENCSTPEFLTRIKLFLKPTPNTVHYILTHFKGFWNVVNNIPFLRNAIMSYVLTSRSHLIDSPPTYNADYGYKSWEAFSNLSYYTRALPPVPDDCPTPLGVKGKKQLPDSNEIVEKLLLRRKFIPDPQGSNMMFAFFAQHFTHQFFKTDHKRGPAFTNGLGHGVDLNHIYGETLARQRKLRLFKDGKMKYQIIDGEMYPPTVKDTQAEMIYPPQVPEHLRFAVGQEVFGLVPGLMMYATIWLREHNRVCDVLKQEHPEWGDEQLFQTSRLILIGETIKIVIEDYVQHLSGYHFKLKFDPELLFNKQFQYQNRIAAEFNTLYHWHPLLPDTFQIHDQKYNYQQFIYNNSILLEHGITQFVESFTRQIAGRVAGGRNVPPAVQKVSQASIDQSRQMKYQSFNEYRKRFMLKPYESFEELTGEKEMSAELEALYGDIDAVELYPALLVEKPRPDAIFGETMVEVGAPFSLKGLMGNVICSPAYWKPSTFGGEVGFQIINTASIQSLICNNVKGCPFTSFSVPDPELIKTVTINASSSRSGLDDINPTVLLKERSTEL
The data set can be described thus: Inhibition of recombinant human COX2 using […] at 10 uM by LC-MS/MS analysis. The essentials:
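Ovine COX-1 and recombinant human COX-2 tested directly with a commercial COX inhibitor screening kit, following the manufacturer's protocol. COX-derived PGH₂ reduced with SnCl₂; the resulting PGE₂, PGD₂ and PGF₂a diluted in MeOH, spiked with deuterated internal standards and quantified by SPE and LC–MS/MS.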

The subject of the next data set is HeLa. The data set can be described thus: Cytotoxicity against IL-1beta/TNFalpha-stimulated human HeLa cells assessed as cell viability up to 10 uM after 24 hrs by WST-1 assay. In kind it is cell-based. In outline:
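HeLa cells seeded at 3 × 10³ per well in medium with 10% FCS, grown 24 h at 37 °C, then stimulated with IL-1b (1 ng/mL) + TNFa (5 ng/mL) and treated at the same time with compound (1, 10, 100 µM) or DMSO for 24 h. WST-1 reagent then added for 90–150 min; absorbance read at 450 nm against 620 nm reference.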

Another data set addresses T2, Prostaglandin E synthase (Homo sapiens, UniProt O14684).
T2 sequence (O14684 whole entry): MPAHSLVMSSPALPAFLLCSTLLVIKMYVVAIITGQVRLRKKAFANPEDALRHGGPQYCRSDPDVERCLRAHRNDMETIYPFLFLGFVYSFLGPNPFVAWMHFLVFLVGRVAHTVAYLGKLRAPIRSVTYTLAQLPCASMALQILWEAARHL
The data set can be described thus: Inhibition of mPGES-1 in human HeLa cells using PGH2 as substrate assessed as inhibition of IL-1beta/TNFalpha-stimulated PGE2 production preincubated for 30 mins followed by substrate addition measured after 1 min by LC-MS/MS analysis. In kind it is cell-based. In outline: (§1)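 Microsomal fraction from HeLa, NIH-3T3 or RAW 264.7 cells, obtained by sonication and ultracentrifugation, resuspended in 0.1 M KPi pH 7.4 with 2.5 mM reduced GSH. Protein at 0.15 mg/mL (HeLa, NIH) or 0.3 mg/mL (RAW) incubated with compound 30 min on ice. Reaction started with 20 µM PGH₂, stopped after 1 min with FeCl₂/citric acid. PGE₂ quantified by SPE and LC–MS/MS. IC50 from four-parameter logistic fit of increasing concentrations.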

Data set [2] deals with T3, Prostaglandin E synthase (Mus musculus) (UniProt Q9JM51).
T3 sequence (whole entry): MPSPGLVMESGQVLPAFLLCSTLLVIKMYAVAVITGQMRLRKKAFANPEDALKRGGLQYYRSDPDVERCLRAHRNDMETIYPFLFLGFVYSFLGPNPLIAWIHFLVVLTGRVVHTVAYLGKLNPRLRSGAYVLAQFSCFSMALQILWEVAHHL
The data set can be described thus: Inhibition of mPGES-1 in mouse RAW264.7 cells using PGH2 as substrate assessed as inhibition of LPS-stimulated PGE2 production at 5 uM preincubated for 30 mins followed by substrate addition measured after 1 min by LC-MS/MS analysis. In kind it is cell-based. The essentials: as §1

Data set [3] concerns the target T4, Polyunsaturated fatty acid 5-lipoxygenase (Homo sapiens) (UniProt P09917).
T4 sequence (whole entry): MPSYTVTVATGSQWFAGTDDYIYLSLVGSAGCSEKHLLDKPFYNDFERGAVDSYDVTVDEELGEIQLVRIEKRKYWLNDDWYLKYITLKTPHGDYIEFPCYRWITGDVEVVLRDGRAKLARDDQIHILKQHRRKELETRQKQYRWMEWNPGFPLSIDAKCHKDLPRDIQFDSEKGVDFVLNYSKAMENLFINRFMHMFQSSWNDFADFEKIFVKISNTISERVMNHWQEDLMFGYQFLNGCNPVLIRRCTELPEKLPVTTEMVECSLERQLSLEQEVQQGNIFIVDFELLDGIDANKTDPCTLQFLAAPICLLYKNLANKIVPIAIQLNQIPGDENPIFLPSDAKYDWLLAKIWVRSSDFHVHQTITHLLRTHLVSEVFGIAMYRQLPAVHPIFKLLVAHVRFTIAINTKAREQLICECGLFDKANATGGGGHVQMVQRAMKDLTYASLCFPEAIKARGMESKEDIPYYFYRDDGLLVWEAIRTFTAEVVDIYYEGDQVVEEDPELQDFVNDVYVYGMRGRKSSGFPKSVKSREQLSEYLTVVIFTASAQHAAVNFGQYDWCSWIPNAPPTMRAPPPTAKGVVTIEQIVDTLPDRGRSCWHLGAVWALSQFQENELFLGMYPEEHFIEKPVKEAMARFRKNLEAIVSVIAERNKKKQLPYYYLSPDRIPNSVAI
Nature of the data set: Inhibition of calcium ionophore (A23187)-stimulated human 5-LO assessed as reduction of LTB4 production by measuring remaining activity at 100 uM preincubated for 15 mins followed by calcium ionophore (A23187) addition measured after 15 mins by LC-MS/MS analysis. The essentials:
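Heparinized human whole blood (500 µL) preincubated with compound 15 min at 37 °C, then stimulated with 20 µM calcium ionophore A23187 in autologous plasma for 15 min at 37 °C. Plasma spiked with deuterated LTB₄ and HETE internal standards, extracted into ethyl acetate, analysed by LC–MS/MS. Inhibition scored when a level fell by 33% or more versus control.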

The target of data set [4] is T5, Prostaglandin E synthase (Homo sapiens) (UniProt O14684).
T5 sequence (whole entry): T2 sequence (O14684 whole entry)
The data set can be described thus: Inhibition of mPGES-1 in human HeLa cells using PGH2 as substrate assessed as inhibition of IL-1beta/TNFalpha-stimulated PGE2 production at 5 uM preincubated for 30 mins followed by substrate addition measured after 1 min by LC-MS/MS analysis. In kind it is cell-based. The essentials: as §1

For the compound `COc1ccc(CN(Cc2ccccc2)S(=O)(=O)c2ccc(C(=O)O)cc2)cc1`, the values for the inhibition in data set [1], in data set [2] and in data set [4] were under 0%, 29.8% and 39.9%, respectively. Further, the figures for the Activity entry (in the data set with HeLa; in data set [3]) were “Non-toxic” and 110%, respectively. The IC50 at Prostaglandin E synthase came out at 13.8 µM.

`COc1ccc(CN(CC2CCCCC2)S(=O)(=O)c2ccc(C(=O)O)cc2)cc1`: the inhibition in data set [1] stood at 18.5%; in data set [4], 67.9%. The Activity entry in the data set with HeLa is “Non-toxic”; in data set [3], 60.4%. Further, at Prostaglandin E synthase, the IC50 was 10.2 µM.

As for `O=C(O)c1ccc(S(=O)(=O)N(Cc2ccccc2)Cc2ccc(Nc3ccccc3)cc2)cc1`, the inhibition in data set [1] was found to be 12.9%; in data set [4] it was 78.5%. In addition, the values for the Activity entry (with HeLa; in data set [3]) were “Non-toxic” and 47%, respectively. In addition, at Prostaglandin E synthase, the IC50 turned out to be 7.2 µM.

With `O=C(O)c1ccc(S(=O)(=O)N(Cc2ccccc2)c2ccc(Oc3ccccc3)cc2)cc1`, the inhibition in data set [1] is under 0%; in data set [2], 74.7%; in data set [4], 79.8%. For the same compound, the Activity result in the data set with HeLa was “Non-toxic”; in data set [3] it was 140%. In addition, at Prostaglandin E synthase, the IC50 amounted to 1.7 µM.

Take `O=C(O)c1ccc(S(=O)(=O)N(Cc2ccccc2)Cc2ccc(Oc3ccccc3)cc2)cc1`: the inhibition in data set [1] amounted to 3.1%; in data set [2] it was 71.4%; in data set [4], 90%. Besides, the Activity entry in the data set on HeLa was “Non-toxic”; in data set [3] it was 90.8%. Also, the IC50 on Prostaglandin E synthase is 1 µM.
